Measurements: ChEMBL document CHEMBL1833818, “Synthesis of phenanthroindolizidine alkaloids and evaluation of their antitumor activities and toxicities” (Bioorg Med Chem Lett, 2011)

Legend:
[1] = test system: HT-29; test: Cytotoxicity against human HT-29 cells after 96 hrs by […] assay; type: functional, cell-based; settings: HT-29, 96 h
Procedure, shortened: (§1)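 Exponentially growing cells seeded at 10³ cells/well; serially diluted compounds added next day, 96 h exposure. Tetrazolium reagent (2-(2-methoxy-4-nitrophenyl)-3-(4-nitrophenyl)-5-(2,4-disulfophenyl)-2H-tetrazolium) added, 1 h at 37 °C, absorbance 450 nm. IC50 = concentration inhibiting growth 50% versus solvent-treated cells.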

[2] = test system: A549; test: Cytotoxicity against human A549 cells after 96 hrs by […] assay; type: functional, cell-based; settings: A549, 96 h; procedure, shortened: as §1
[3] = test system: HCT-116; test: Cytotoxicity against human HCT116 cells after 96 hrs by […] assay; type: functional, cell-based; settings: HCT-116, 96 h; procedure, shortened: as §1
[4] = test system: Mus musculus; test: Toxicity in human HCT116 cells xenografted nude mouse assessed as mortality at 200 mg/kg, ip; type: organism-based, HCT-116; set-up: dose 200 mg/kg, route intraperitoneal; settings: in vivo
Procedure, shortened: (§2)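 HCT116 cells, 2 × 10⁶ per mouse, implanted s.c. in 6-week-old male nude mice. Mice were grouped 5 per group once the estimated tumour volume reached about 100 mm³ (day 0). Samples were given i.p. 10 times, on days 1–5 and 8–12. Tumours were excised and weighed on day 21 after inoculation. Mortality was recorded per group.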

[5] = test system: HCT-116; test: Antitumor activity against human HCT116 cells xenografted in nude mouse assessed as tumor growth inhibition at 200 mg/kg, ip administered 10 times on days 1 to 5 and 8 to 12 measured on day 21 post-implantation relative to control; type: functional; settings: HCT-116, ip, 504 h, route intraperitoneal, read-out: GI
Procedure, shortened: (§3)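 HCT116 cells (2 × 10⁶/mouse) implanted s.c. in 6-week-old male nude mice; groups of 5 formed when estimated tumor volume reached about 100 mm³ (day 0). Dosing i.p. on days 1–5 and 8–12. Tumors excised and weighed day 21 after inoculation; inhibition rate (%) = [1 − mean tumor weight treated/mean tumor weight control] × 100.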

[6] = test system: Mus musculus; test: Toxicity in human HCT116 cells xenografted nude mouse assessed as mortality at 100 mg/kg, ip; type: organism-based, HCT-116; set-up: dose 100 mg/kg, route intraperitoneal; settings: in vivo; procedure, shortened: as §2
[7] = test system: HCT-116; test: Antitumor activity against human HCT116 cells xenografted in nude mouse assessed as tumor growth inhibition at 100 mg/kg, ip administered 10 times on days 1 to 5 and 8 to 12 measured on day 21 post-implantation relative to control; type: functional; settings: HCT-116, ip, 504 h, route intraperitoneal, read-out: GI; procedure, shortened: as §3
[8] = Toxicity in human HCT116 cells xenografted nude mouse assessed as mortality at 6.25 mg/kg, ip; type: organism-based, HCT-116; set-up: dose 6.25 mg/kg, route intraperitoneal; settings: in vivo, read-out: Activity; procedure, shortened: as §2
[9] = Antitumor activity against mouse Meth-A cells xenografted in BALB/c mouse assessed as tumor growth inhibition at 50 mg/kg, iv administered on day 1, 5, 9 and measured on day 21 post-implantation relative to control; type: functional; settings: read-out: GI
Procedure, shortened: (§4)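 Meth A sarcoma cells (2.5 × 10⁵/mouse) inoculated s.c. into 7-week-old male BALB/c mice, 5 per group; i.v. injection on days 1, 5 and 9. Tumors excised and weighed on day 21 post-inoculation; inhibition rate (%) = [1 − mean tumor weight treated/mean tumor weight control] × 100. Mortality also recorded.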

[10] = test system: Mus musculus; test: Toxicity in mouse Meth-A cells xenografted BALB/c mouse assessed as mortality at 50 mg/kg, iv; type: organism-based; set-up: dose 50 mg/kg, route intravenous; settings: in vivo
Procedure, shortened: (§5)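 Meth A sarcoma cells, 2.5 × 10⁵ per mouse, inoculated s.c. into 7-week-old male BALB/c mice, 5 per group. Samples were injected i.v. on days 1, 5 and 9. Tumours were excised and weighed on day 21 after inoculation. Mortality was recorded per group as deaths/5.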

[11] = Antitumor activity against mouse Meth-A cells xenografted in BALB/c mouse assessed as tumor growth inhibition at 25 mg/kg, iv administered on day 1, 5, 9 and measured on day 21 post-implantation relative to control; type: functional; settings: read-out: GI; procedure, shortened: as §4
[12] = test system: Mus musculus; test: Toxicity in mouse Meth-A cells xenografted BALB/c mouse assessed as mortality at 25 mg/kg, iv; type: organism-based; set-up: dose 25 mg/kg, route intravenous; settings: in vivo; procedure, shortened: as §5
[13] = Antitumor activity against mouse Meth-A cells xenografted in BALB/c mouse assessed as tumor growth inhibition at 100 mg/kg, iv administered on day 1, 5, 9 and measured on day 21 post-implantation relative to control; type: functional; settings: read-out: GI; procedure, shortened: as §4
[14] = test system: Mus musculus; test: Toxicity in human HCT116 cells xenografted nude mouse assessed as mortality at 135 mg/kg, ip; type: organism-based, HCT-116; set-up: dose 135 mg/kg, route intraperitoneal; settings: in vivo; procedure, shortened: as §2
[15] = test system: HCT-116; test: Antitumor activity against human HCT116 cells xenografted in nude mouse assessed as tumor growth inhibition at 135 mg/kg, ip administered 10 times on days 1 to 5 and 8 to 12 measured on day 21 post-implantation relative to control; type: functional; settings: HCT-116, ip, 504 h, route intraperitoneal, read-out: GI; procedure, shortened: as §3
[16] = test system: Mus musculus; test: Toxicity in mouse Meth-A cells xenografted BALB/c mouse assessed as mortality at 100 mg/kg, iv; type: organism-based; set-up: dose 100 mg/kg, route intravenous; settings: in vivo; procedure, shortened: as §5

Compound | IC50 [1] | IC50 [2] | IC50 [3] | other results
COc1cc2c3c(c4ccc(O)cc4c2cc1OC)[C@@H](O)[C@H]1CCCN1C3 | 0.037 µM | 0.0306 µM | 0.0324 µM | –
COc1ccc2c3c(c4cc(OC)c(OC)cc4c2c1)CN1CCC[C@H]1C3 | 0.0451 µM | 0.0438 µM | 0.0417 µM | –
COc1cc2c3c(c4ccc(O)cc4c2cc1OC)C[C@H]1CCCN1C3 | 0.158 µM | 0.0582 µM | 0.0599 µM | –
COc1cc2c3c(c4cc(O)ccc4c2cc1OC)C[C@@H]1CCCN1C3 | 0.0321 µM | 0.0216 µM | 0.0235 µM | –
COc1cc2c3c(c4cccc(O)c4c2cc1OC)C[C@@H]1CCCN1C3 | 0.452 µM | 0.0055 µM | 0.0047 µM | –
COc1cc2c3c(c4ccc(OC(C)=O)cc4c2cc1OC)C[C@@H]1CCCN1C3 | 0.0035 µM | 0.0028 µM | 0.002 µM | Activity [4]: Non-toxic; inhibition in vivo at 200 mg/kg [5]: 34.7%
COc1cc2c3c(c4ccccc4c2cc1OC)C[C@@H]1CCCN1C3 | 0.0571 µM | 0.0489 µM | 0.0496 µM | Activity [6]: Non-toxic; inhibition in vivo at 100 mg/kg [7]: 21%
COc1cc2c3c(c4ccc(F)cc4c2cc1OC)C[C@@H]1CCCN1C3 | 0.0589 µM | 0.051 µM | 0.0481 µM | Activity [6]: Non-toxic; inhibition in vivo at 100 mg/kg [7]: 30.7%; Activity [4]: Toxic; mortality [8]: 10%
CCc1ccc2c3c(c4cc(OC)c(OC)cc4c2c1)CN1CCC[C@H]1C3 | 0.484 µM | 0.441 µM | 0.403 µM | –
CCOc1cc2c3c(c4ccc(O)cc4c2cc1OCC)C[C@@H]1CCCN1C3 | 0.0805 µM | 0.0422 µM | 0.0388 µM | –
Oc1ccc2c3c(c4cc5c(cc4c2c1)OCO5)CN1CCC[C@H]1C3 | 0.879 µM | 0.392 µM | 0.377 µM | –
COc1cc2c3c(c4ccc(O)cc4c2cc1OC)[C@@H](O)[C@@H]1CCCN1C3 | 0.0536 µM | 0.0523 µM | 0.0444 µM | –
COc1cc2c3c(c4ccc(O)cc4c2cc1OC)[C@H](O)[C@H]1CCCN1C3 | 0.935 µM | 0.818 µM | 0.671 µM | –
COc1cc2c3c(c4ccc(O)cc4c2cc1OC)C[C@@H]1CCCN1C3 | 0.0018 µM | 0.0006 µM | 0.0005 µM | Activity [6]: Non-toxic; inhibition in vivo at 100 mg/kg [7]: 35.7%; Activity [4]: Non-toxic; inhibition in vivo at 200 mg/kg [5]: 48.7%; inhibition in vivo at 50 mg/kg [9]: 70.8%; Activity [10]: Non-toxic; inhibition in vivo at 25 mg/kg [11]: 46.9%; Activity [12]: Non-toxic
CCc1c2c(nc3ccc(OC(=O)N4CCC(N5CCCCC5)CC4)cc13)-c1cc3c(c(=O)n1C2)COC(=O)[C@]3(O)CC.Cl | – | – | – | inhibition in vivo at 100 mg/kg [13]: 78.3%; Activity [14]: Non-toxic; inhibition in vivo at 50 mg/kg [9]: 46.2%; Activity [10]: Non-toxic; inhibition in vivo at 135 mg/kg [15]: 77%; Activity [16]: Non-toxic
COc1cc2c3c(c4ccc(O)cc4c2cc1OC)[C@H](O)[C@@H]1CCCN1C3 [TYLOPHORIDICINE E] | 0.0029 µM | 0.0027 µM | 0.0013 µM | Activity [10]: Toxic; inhibition in vivo at 25 mg/kg [11]: 30.6%; Activity [12]: Non-toxic
